Assay results from ChEMBL document CHEMBL2311289, “Novel 2-aminooctahydrocyclopentalene-3a-carboxamides as potent CCR2 antagonists” (Bioorg Med Chem Lett, 2013).
pIC50: −log10 of the molar value.

Experiments:
[1] = target: C-C chemokine receptor type 2 (Homo sapiens, UniProt P41597); test: Binding affinity to human CCR2
[2] = target: Voltage-gated inwardly rectifying potassium channel KCNH2 (Homo sapiens, UniProt Q12809); test: Binding affinity to human ERG
[3] = Clearance in dog at 10 mg/kg, po and 2 mg/kg iv; type: ADME, organism-based, Canis lupus familiaris; settings: in vivo
Summary of the method: (§1)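 Dog pharmacokinetics: oral dosing at 10 mpk in 0.5% methocel and intravenous dosing at 2 mpk in 20% HPbCD. Readouts were systemic clearance, Vdss, oral t1/2 and oral AUC.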

[4] = Oral bioavailability in dog at 10 mg/kg; type: ADME, organism-based, Canis lupus familiaris; settings: in vivo
[5] = target: Cytochrome P450 2D6 (Homo sapiens, UniProt P10635); test: Inhibition of human CYP2D6; type: ADME
Cytochrome P450 2D6, sequence (P10635 whole entry): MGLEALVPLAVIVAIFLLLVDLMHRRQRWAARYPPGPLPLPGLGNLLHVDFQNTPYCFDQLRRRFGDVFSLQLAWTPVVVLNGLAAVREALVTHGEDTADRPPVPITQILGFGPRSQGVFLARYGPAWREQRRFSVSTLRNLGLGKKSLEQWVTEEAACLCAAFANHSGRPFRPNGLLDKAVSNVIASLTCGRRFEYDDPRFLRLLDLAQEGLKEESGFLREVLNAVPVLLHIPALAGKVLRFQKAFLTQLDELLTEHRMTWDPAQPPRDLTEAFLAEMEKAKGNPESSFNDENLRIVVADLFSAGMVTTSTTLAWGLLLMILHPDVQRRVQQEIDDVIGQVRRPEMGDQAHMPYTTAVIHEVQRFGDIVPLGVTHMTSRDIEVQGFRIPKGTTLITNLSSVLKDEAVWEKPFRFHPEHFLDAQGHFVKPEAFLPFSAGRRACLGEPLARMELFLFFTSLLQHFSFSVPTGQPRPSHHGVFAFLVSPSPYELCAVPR

[6] = test system: Mus musculus; test: Antiinflammatory activity in thioglycollate-induced mouse peritonitis model expressing human CCR2 assessed as inhibition of macrophage infiltration administered as po bid; type: functional
Summary of the method: (§2)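 Acute inflammation model: peritonitis was induced with thioglycollate in mCCR2 knock-out/hCCR2 knock-in mice. Compound was given orally, and infiltration of macrophages into the peritoneum was measured.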

[7] = target: Cytochrome P450 2C19 (Homo sapiens, UniProt P33261); test: Inhibition of human CYP2C19; type: ADME
Cytochrome P450 2C19, sequence (P33261 whole entry): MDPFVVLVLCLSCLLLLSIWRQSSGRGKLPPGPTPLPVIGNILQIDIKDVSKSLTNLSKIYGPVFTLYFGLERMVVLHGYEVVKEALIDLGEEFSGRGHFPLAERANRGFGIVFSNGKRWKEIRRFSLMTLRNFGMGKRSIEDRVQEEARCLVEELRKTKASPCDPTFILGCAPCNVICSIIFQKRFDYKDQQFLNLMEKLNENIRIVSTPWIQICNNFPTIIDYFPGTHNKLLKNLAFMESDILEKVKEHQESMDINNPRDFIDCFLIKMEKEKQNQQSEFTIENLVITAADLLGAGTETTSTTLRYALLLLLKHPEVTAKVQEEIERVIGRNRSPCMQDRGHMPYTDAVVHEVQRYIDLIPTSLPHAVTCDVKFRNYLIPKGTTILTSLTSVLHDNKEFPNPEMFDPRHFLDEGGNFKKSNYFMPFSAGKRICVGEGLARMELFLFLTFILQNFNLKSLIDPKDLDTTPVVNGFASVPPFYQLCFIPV

[8] = test system: Mus musculus; test: Antiinflammatory activity in thioglycollate-induced mouse peritonitis model expressing human CCR2 assessed as inhibition of macrophage infiltration at 3 mg/kg, po bid relative to control; type: functional; summary of the method: as §2
[9] = target: Cytochrome P450 3A4 (Homo sapiens, UniProt P08684); test: Inhibition of human CYP3A4; type: ADME
Cytochrome P450 3A4, sequence (P08684 whole entry): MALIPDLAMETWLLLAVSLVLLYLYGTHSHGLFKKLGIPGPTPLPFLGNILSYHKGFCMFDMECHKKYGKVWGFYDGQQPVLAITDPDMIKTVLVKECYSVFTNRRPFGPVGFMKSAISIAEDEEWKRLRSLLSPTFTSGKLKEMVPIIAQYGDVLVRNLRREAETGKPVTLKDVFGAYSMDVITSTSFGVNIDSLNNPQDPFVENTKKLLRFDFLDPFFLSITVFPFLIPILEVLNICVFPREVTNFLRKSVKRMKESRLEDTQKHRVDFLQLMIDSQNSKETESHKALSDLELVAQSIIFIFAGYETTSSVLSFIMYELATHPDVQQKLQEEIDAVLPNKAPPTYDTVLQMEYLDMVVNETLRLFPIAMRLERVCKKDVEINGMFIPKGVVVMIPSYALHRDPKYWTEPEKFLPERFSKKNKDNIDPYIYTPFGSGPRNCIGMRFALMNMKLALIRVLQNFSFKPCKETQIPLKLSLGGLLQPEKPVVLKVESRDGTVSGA

[10] = Half life in dog at 10 mg/kg, po; type: ADME, organism-based, Canis lupus familiaris; design: dose 10 mg/kg, route oral; settings: in vivo; summary of the method: as §1
[11] = test system: Mus musculus; test: Antiinflammatory activity in thioglycollate-induced mouse peritonitis model expressing human CCR2 assessed as inhibition of macrophage infiltration at 1 mg/kg, po bid relative to control; type: functional; summary of the method: as §2
[12] = AUC in dog at 10 mg/kg, po; type: ADME, organism-based, Canis lupus familiaris; design: dose 10 mg/kg, route oral; settings: plasma; summary of the method: as §1
[13] = target: T1, Cytochrome P450 1A2 (Homo sapiens, UniProt P05177); test: Inhibition of human CYP1A2; type: ADME
T1 sequence (P05177 whole entry): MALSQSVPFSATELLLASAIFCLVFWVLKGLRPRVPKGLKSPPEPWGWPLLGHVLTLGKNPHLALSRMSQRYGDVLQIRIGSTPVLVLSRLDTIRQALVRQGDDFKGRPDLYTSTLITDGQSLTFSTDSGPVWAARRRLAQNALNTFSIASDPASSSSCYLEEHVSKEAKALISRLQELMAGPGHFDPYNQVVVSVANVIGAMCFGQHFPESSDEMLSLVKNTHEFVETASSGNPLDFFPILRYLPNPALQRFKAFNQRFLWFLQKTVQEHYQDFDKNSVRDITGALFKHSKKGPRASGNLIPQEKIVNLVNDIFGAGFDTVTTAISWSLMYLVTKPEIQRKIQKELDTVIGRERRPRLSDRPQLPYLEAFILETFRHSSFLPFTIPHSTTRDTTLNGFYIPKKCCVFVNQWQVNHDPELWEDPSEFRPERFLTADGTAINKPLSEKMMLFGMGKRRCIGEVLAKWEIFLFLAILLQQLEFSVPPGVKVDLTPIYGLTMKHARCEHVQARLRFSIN

[14] = target: Cytochrome P450 2C9 (Homo sapiens, UniProt P11712); test: Inhibition of human CYP2C9; type: ADME
Cytochrome P450 2C9, sequence (P11712 whole entry): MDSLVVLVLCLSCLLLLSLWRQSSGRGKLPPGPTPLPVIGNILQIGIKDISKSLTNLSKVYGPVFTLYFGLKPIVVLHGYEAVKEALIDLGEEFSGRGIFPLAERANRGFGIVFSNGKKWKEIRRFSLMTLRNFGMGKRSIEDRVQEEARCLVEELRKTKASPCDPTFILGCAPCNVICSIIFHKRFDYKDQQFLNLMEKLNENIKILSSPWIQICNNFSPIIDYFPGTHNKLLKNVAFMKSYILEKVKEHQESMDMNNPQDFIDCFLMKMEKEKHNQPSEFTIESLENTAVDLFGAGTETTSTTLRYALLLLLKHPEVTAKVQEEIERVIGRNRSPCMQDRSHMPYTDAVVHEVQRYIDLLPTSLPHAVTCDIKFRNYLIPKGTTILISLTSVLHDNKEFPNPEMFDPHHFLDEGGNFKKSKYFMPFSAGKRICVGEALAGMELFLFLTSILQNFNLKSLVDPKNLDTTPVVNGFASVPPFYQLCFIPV

[15] = test system: Mus musculus; test: Antiinflammatory activity in thioglycollate-induced mouse peritonitis model expressing human CCR2 assessed as inhibition of macrophage infiltration at 0.3 mg/kg, po bid relative to control; type: functional; summary of the method: as §2
[16] = Volume of distribution at steady state in dog at 10 mg/kg, po and 2 mg/kg iv; type: ADME, organism-based, Canis lupus familiaris; settings: in vivo, read-out: Vdss; summary of the method: as §1
[17] = test system: Mus musculus; test: Antiinflammatory activity in thioglycollate-induced mouse peritonitis model expressing human CCR2 assessed as inhibition of macrophage infiltration at 10 mg/kg, po bid relative to control; type: functional; summary of the method: as §2

Voltage-gated inwardly rectifying potassium channel KCNH2, sequence (Q12809 whole entry): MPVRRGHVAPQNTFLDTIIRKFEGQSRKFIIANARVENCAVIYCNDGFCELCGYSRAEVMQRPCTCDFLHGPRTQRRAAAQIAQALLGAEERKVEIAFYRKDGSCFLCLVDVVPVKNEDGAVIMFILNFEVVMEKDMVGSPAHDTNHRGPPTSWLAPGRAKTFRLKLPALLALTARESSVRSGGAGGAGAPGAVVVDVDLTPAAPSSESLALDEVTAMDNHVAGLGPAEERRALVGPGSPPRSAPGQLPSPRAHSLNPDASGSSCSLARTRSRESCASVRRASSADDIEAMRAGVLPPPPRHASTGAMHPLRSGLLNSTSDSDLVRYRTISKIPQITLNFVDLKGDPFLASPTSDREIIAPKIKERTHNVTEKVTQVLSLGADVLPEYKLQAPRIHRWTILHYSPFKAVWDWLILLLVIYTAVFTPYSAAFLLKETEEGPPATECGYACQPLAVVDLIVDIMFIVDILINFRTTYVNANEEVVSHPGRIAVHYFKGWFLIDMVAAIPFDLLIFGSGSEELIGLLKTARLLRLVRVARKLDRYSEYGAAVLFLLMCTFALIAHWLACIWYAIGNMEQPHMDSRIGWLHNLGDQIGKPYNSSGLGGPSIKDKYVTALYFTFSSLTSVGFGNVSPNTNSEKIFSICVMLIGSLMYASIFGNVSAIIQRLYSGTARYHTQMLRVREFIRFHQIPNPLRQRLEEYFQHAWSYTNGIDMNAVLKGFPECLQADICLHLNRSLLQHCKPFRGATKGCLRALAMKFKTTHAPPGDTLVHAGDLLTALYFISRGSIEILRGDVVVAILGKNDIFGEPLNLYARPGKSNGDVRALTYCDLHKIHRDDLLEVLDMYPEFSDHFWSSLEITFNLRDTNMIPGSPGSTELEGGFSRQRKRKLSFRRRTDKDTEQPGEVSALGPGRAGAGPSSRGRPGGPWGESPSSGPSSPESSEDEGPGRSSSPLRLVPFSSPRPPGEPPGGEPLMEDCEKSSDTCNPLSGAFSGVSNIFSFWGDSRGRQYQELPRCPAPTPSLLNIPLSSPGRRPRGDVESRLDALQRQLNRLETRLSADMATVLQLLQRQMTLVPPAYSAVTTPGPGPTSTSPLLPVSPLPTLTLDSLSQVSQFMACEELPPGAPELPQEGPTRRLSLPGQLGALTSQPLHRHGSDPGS
C-C chemokine receptor type 2, sequence (P41597 whole entry): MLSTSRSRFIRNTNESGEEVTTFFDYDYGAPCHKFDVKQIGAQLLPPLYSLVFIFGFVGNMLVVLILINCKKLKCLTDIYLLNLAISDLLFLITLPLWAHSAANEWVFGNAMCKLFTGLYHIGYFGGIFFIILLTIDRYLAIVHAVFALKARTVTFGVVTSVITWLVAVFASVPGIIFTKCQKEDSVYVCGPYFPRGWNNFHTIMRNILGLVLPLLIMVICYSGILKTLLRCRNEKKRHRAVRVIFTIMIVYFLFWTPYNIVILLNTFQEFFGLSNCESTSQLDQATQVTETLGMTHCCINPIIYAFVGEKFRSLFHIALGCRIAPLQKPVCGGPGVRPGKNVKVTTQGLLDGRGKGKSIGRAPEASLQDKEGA

pIC50 [1] | Compound | pIC50 [2] | also measured
7.02 | COC1COCCC1N[C@@H]1C[C@H]2CC(F)(F)C[C@@]2(C(=O)N2CCc3ncc(C(F)(F)F)cc3C2)C1 (mixture of isomers) | < 4.30 | 
6.68 | COC1COCCC1N[C@@H]1C[C@H]2C[C@H](OC)C[C@@]2(C(=O)N2CCc3ncc(C(F)(F)F)cc3C2)C1 (mixture of isomers) | < 4.30 | 
7.70 | COC1COCCC1N[C@@H]1C[C@H]2C[C@H](Cl)C[C@@]2(C(=O)N2CCc3ncc(C(F)(F)F)cc3C2)C1 (mixture of isomers) | < 4.30 | 
6.06 | O=C(N1CCc2ncc(C(F)(F)F)cc2C1)[C@@]12CCC[C@@H]1C[C@@H](NC1CCSCC1)C2 | 4.64 | 
6.16 | O=C(N1CCc2ncc(C(F)(F)F)cc2C1)[C@@]12CCC[C@@H]1C[C@@H](NC1CCCCCC1)C2 |  | 
5.82 | O=C(N1CCc2ncc(C(F)(F)F)cc2C1)[C@@]12CCC[C@@H]1C[C@@H](NC1CCCCC1)C2 |  | 
6.82 | COC1COCCC1N[C@@H]1C[C@H]2C[C@@H](F)C[C@@]2(C(=O)N2CCc3ncc(C(F)(F)F)cc3C2)C1 (mixture of isomers) |  | 
< 4.60 | O=C(N1CCc2ncc(C(F)(F)F)cc2C1)[C@@]12CCC[C@@H]1C[C@@H](NCC1CCOCC1)C2 | 4.33 | 
6.90 | O=C(N1CCc2ncc(C(F)(F)F)cc2C1)[C@@]12CCC[C@@H]1C[C@@H](NC1CCOCC1)C2 | 4.59 | 
5.45 | O=C(N1CCc2ncc(C(F)(F)F)cc2C1)[C@@]12CCC[C@@H]1C[C@@H](NC1CCS(=O)(=O)CC1)C2 |  | 
7.23 | COC1COCCC1N[C@@H]1C[C@H]2C[C@H](O)C[C@@]2(C(=O)N2CCc3ncc(C(F)(F)F)cc3C2)C1 (mixture of isomers) | < 4.30 | 
5.63 | O=C(N1CCc2ncc(C(F)(F)F)cc2C1)[C@@]12CCC[C@@H]1C[C@@H](NC1CCCC1)C2 | 4.47 | 
5.97 | COC1COCCC1N[C@@H]1C[C@H]2CCCC[C@@]2(C(=O)N2CCc3ncc(C(F)(F)F)cc3C2)C1 (mixture of isomers) |  | 
5.10 | O=C(N1CCc2ncc(C(F)(F)F)cc2C1)[C@@]12CCCC[C@@H]1C[C@@H](NC1CCOCC1)C2 | 4.41 | 
5.48 | CCC(CC)N[C@@H]1C[C@H]2CCC[C@@]2(C(=O)N2CCc3ncc(C(F)(F)F)cc3C2)C1 | < 4.30 | 
< 4.60 | O=C(N[C@@H]1C[C@H]2CCC[C@@]2(C(=O)N2CCc3ncc(C(F)(F)F)cc3C2)C1)C1CCOCC1 | < 4.30 | 
7.64 | COC1COCCC1N[C@@H]1C[C@H]2C[C@H](F)C[C@@]2(C(=O)N2CCc3ncc(C(F)(F)F)cc3C2)C1 (mixture of isomers) |  | 
7.24 | COC1COCCC1N[C@@H]1C[C@H]2C[C@@H](O)C[C@@]2(C(=O)N2CCc3ncc(C(F)(F)F)cc3C2)C1 (mixture of isomers) | < 4.30 | 
6.70 | COC1COCCC1N[C@@H]1C[C@H]2C[C@@H](OC)C[C@@]2(C(=O)N2CCc3ncc(C(F)(F)F)cc3C2)C1 (mixture of isomers) | < 4.30 | 
7.35 | COC1COCCC1N[C@@H]1C[C@H]2C[C@@H](Cl)C[C@@]2(C(=O)N2CCc3ncc(C(F)(F)F)cc3C2)C1 (mixture of isomers) | < 4.30 | 

The remaining lines, values behind:

Compound | pIC50 [1] | pIC50 [2] | also measured
COC1COCCC1N[C@@H]1C[C@H]2CCC[C@@]2(C(=O)N2CCc3ccc(Br)cc3C2)C1 (mixture of isomers) | 6.54 | 4.69 | 
COC1COCCC1N[C@@H]1C[C@H]2CCC[C@@]2(C(=O)N2CCc3ncc([N+](=O)[O-])cc3C2)C1 (mixture of isomers) | 5.82 |  | 
COC1COCCC1N[C@@H]1C[C@H]2CCC[C@@]2(C(=O)N2CCc3ncc(OC(C)C)cc3C2)C1 (mixture of isomers) | 5.25 |  | 
COC1COCCC1N[C@@H]1C[C@H]2CCC[C@@]2(C(=O)N2CCc3ncc(Cl)cc3C2)C1 (mixture of isomers) | 5.96 |  | 
COC1COCCC1N[C@@H]1C[C@H]2C[C@H](N(C)C)C[C@@]2(C(=O)N2CCc3ncc(C(F)(F)F)cc3C2)C1 (mixture of isomers) | 5.09 |  | 
COC1COCCC1N[C@@H]1C[C@H]2C[C@@H](C(F)(F)F)C[C@@]2(C(=O)N2CCc3ncc(C(F)(F)F)cc3C2)C1 (mixture of isomers) | 6.58 |  | 
CO[C@@H]1COCC[C@@H]1N[C@@H]1C[C@H]2CCC[C@@]2(C(=O)N2CCc3ncc(C(F)(F)F)cc3C2)C1 |  |  | clearance [3]: 0.912 L/h/kg; bioavailability [4]: 100%; pIC50 [5]: < 5.00; ED50 [6]: 0.1 mg/kg; pIC50 [7]: < 5.00; inhibition in vivo at 3 mg/kg [8]: 100%; pIC50 [9]: 5.12; half-life [10]: 3.4 h; inhibition in vivo at 1 mg/kg [11]: 100%; AUC [12]: 12.1 µg·h/mL; pIC50 [13]: < 5.00; pIC50 [14]: < 5.00; inhibition in vivo at 0.3 mg/kg [15]: 89%; Vd [16]: 2.3 L/kg; inhibition in vivo at 10 mg/kg [17]: 101%
COC1COCCC1N[C@@H]1C[C@H]2C[C@H](C(N)=O)C[C@@]2(C(=O)N2CCc3ncc(C(F)(F)F)cc3C2)C1 (mixture of isomers) | 7.06 |  | 
COC1COCCC1N[C@@H]1C[C@H]2CCC[C@@]2(C(=O)N2CCc3ccc(F)cc3C2)C1 (mixture of isomers) | 5.36 |  | 
COC1COCCC1N[C@@H]1C[C@H]2CCC[C@@]2(C(=O)N2CCc3ncccc3C2)C1 (mixture of isomers) | < 4.60 |  | 
COC1COCCC1N[C@@H]1C[C@H]2C[C@@H](C(N)=O)C[C@@]2(C(=O)N2CCc3ncc(C(F)(F)F)cc3C2)C1 (mixture of isomers) | 6.89 |  | 
COC1COCCC1N[C@@H]1C[C@H]2C[C@@H](N(C)C)C[C@@]2(C(=O)N2CCc3ncc(C(F)(F)F)cc3C2)C1 (stereo not given in full) | 6.61 |  | 
COC1COCCC1N[C@@H]1C[C@H]2CCC[C@@]2(C(=O)N2CCc3ncc(Br)cc3C2)C1 (mixture of isomers) | 6.70 |  | 
COC1COCCC1N[C@@H]1C[C@H]2CCC[C@@]2(C(=O)N2CCc3ccc(C#N)cc3C2)C1 (mixture of isomers) | 5.74 |  | 
COC1COCCC1N[C@@H]1C[C@H]2CCC[C@@]2(C(=O)N2CCc3ccc(OC(F)(F)F)cc3C2)C1 (mixture of isomers) | 7.80 |  | 
COC1COCCC1N[C@@H]1C[C@H]2CCC[C@@]2(C(=O)N2CCc3ccc(Cl)cc3C2)C1 (mixture of isomers) | 6.40 | 4.37 | 
COC1COCCC1N[C@@H]1C[C@H]2CCC[C@@]2(C(=O)N2CCc3ccc(C(F)(F)F)cc3C2)C1 (mixture of isomers) | 7.47 | 4.56 | 
COC1COCCC1N[C@@H]1C[C@H]2C[C@H](C(F)(F)F)C[C@@]2(C(=O)N2CCc3ncc(C(F)(F)F)cc3C2)C1 (mixture of isomers) | 5.90 |  | 
COc1cnc2c(c1)CN(C(=O)[C@@]13CCC[C@@H]1C[C@@H](NC1CCOCC1OC)C3)CC2 (mixture of isomers) | < 4.60 |  | 
